Reference: ChEMBL document CHEMBL1156381, “Cacofurans A and B, new furanoditerpenes from a marine sponge” (J Nat Prod, 2001)
Values after ≈ are worked out from the molar mass of the structure shown. Active and inactive are the calls of the source. The calls are words filed in the database; no cut-off is given here.

Legend:
Escherichia coli = assay: Antibacterial activity against Escherichia coli; assay type: functional, organism-based
NBT2 = assay: Disruption of actin cytoskeleton in rat NBT2 cells at 10 ug/mL after 16 hrs by TMR-phalloidin imaging analysis; assay type: functional, cell-based
In short: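 NBT-II rat bladder epithelial carcinoma cells were treated at 10 μg/mL. Cells were then permeabilized and stained with TMR-phalloidin to image the actin cytoskeleton, with control cells for comparison.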

[1] = Cytotoxicity against rat NBT2 cells assessed as cell survival at 10 ug/mL after 16 hrs by phase contrast microscope; assay type: functional; conditions: NBT2, 16 h, read-out: Activity
In short: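 Rat bladder epithelial carcinoma NBT-II cells were exposed to 10 μg/mL test agent. Phase contrast images of control and treated cells were recorded after 16 h on an image-based high content imaging workstation.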

Bacillus cereus = assay: Antibacterial activity against Bacillus cereus; assay type: functional, organism-based
Staphylococcus aureus = assay: Antibacterial activity against methicillin-resistant Staphylococcus aureus; assay type: functional, organism-based
P388 = assay: Cytotoxicity against mouse P388 cells; assay type: functional, cell-based
[2] = Toxicity in sea urchin egg assessed as inhibition of development of fertilized egg by light microscopy; parameters: species or system Tripneustes gratilla
In short: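 Eggs and sperm were collected from mature Tripneustes gratilla specimens for the fertilized-egg development assay.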

K562 = assay: Cytotoxicity against human K562 cells; assay type: functional, cell-based

SMILES | Activity (Escherichia coli) | Activity (NBT2) | viability at 10 µg/mL [1] | Activity (Bacillus cereus) | Activity (Staphylococcus aureus) | IC50 (P388) | IC50 [2] | IC50 (K562)
CC(=O)O[C@@H](Cc1ccoc1)[C@@H]1[C@@]23CCCC(C)(C)[C@@H]2CC[C@]1(C)OC3 [CACOFURAN A] | inactive | Active | 50% | inactive | inactive | > 1 µg/mL | 0.5 µg/mL (≈ 1.39 µM) | > 1 µg/mL
CC1(C)CCC[C@@]23CO[C@@](C)(CC[C@@H]12)[C@@H]3[C@@H](O)Cc1ccoc1 [CACOFURAN B] | inactive | Active | 50% | inactive | inactive | > 1 µg/mL | 5 µg/mL (≈ 15.7 µM) | > 1 µg/mL
